SIRT5 inh – inhibitors of human sirtuin-5 desuccinylase | Purified SirT5, succinyl-peptide AMC, trypsin-coupled fluorescence | inhibition, % at 15 µM | 330,000 tested, 1.1% active | Q9NXA8; in the data active = inhibition above about 15%
DENV2 CPE – DENV2-induced cell death inhibition. AID 651640. DENV2-infected cells, cytopathic effect rescue, plate reader. CPE inhibition, % at 9.99 µM. 350,000 tested, 1.7% active; in the data active = CPE inhibition above about 20%, passing the limit was not always enough; tested in BHK-21 cells
PglD inh – PglD (C. jejuni) enzyme inhibition. purified PglD enzyme, DTNB colorimetric CoA detection. inhibition, % at 12.5 µM. 360,000 tested, 0.098% active. AID 602405; in the data active = inhibition above about 16%, passing the limit was not always enough
E-selectin induc – E-selectin induction on HUVECs; P16581; HUVEC E-selectin immunofluorescence imaging; normalized: neutral wells 0, TNF-alpha wells 100; activation, % at 7.58 µM; 260,000 tested, 0.37% active;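 active = mean E-selectin-positive cell signal at least 10% of the positive control, reached in at least 60% of replicates, without over 20% cell loss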
Target sequence (P16581 whole entry, looked up): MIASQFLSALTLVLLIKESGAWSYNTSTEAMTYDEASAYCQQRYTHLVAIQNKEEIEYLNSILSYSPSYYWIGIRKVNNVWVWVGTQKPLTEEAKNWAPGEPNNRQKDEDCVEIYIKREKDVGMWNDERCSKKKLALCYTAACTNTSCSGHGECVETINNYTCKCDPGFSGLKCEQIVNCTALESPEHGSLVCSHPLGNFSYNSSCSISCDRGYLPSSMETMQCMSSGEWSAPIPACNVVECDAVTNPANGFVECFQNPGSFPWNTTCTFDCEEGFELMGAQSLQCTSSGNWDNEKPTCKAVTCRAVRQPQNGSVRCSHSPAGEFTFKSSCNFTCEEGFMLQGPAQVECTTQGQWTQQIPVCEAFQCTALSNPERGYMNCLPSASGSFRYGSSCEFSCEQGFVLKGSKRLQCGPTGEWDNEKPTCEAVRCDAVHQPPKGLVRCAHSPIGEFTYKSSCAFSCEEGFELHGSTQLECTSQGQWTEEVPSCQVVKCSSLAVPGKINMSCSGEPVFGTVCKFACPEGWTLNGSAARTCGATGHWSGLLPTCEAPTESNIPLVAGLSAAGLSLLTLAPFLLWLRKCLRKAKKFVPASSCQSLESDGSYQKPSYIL
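Material: HUVEC primary endothelial cells; Amount: 3,000 cells per well; Dosing: single concentration; Medium: EGM-2 growth medium on 0.1% gelatin-coated wells; Read-out basis: percent E-selectin-positive cells; Signal: immunofluorescence imaging; Control set: TNF-alpha, DMSO.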
ERAP1 inh – ERAP1 (human) enzyme inhibition. Q9NZ08. recombinant ERAP1, Leu-AMC fluorescence, 60 min. inhibition, % at 10.7 µM. 340,000 tested, 0.15% active. AID 652197;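 active = mean replicate inhibition of at least 30%, or all replicates individually reaching that 30% level; inactive = mean below 30% and not every replicate reaching it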
A number is an active result; n = inactive; u = inconclusive; x = no result shown; ! = not confirmed by another sample. In the library only some 2.5% were active in any assay of this set; here they are far more common.

SMILES	SIRT5 inh	DENV2 CPE	PglD inh	E-selectin induc	ERAP1 inh
O=C(Cn1nnc2ccccc21)NCc1ccccc1	x	x	n	x	x
CC(NC(=O)/C(C#N)=C/c1ccc([N+](=O)[O-])o1)c1ccccc1 (stereo not drawn)	n	n	n	42	n
C[C@H]1CCCCO[C@H](CN(C)S(=O)(=O)c2cccs2)[C@@H](C)CN([C@@H](C)CO)C(=O)c2cc(NC(=O)c3ccccc3)ccc2O1	x	36	n	n	x
C[C@@H]1CN([C@@H](C)CO)C(=O)c2cc(NS(C)(=O)=O)ccc2O[C@@H](C)CCCCO[C@H]1CN(C)C(=O)c1ccncc1	n	69	n	n	n
O=C1c2ccccc2C(=O)N1Cc1ccccn1	n	n	x	x	n
OC(COc1ccc(F)cc1Cl)CN1CCC(Cc2ccccc2)CC1 (stereo not drawn)	n	n	n	n	n
COc1ccc(S(=O)(=O)N(C)C[C@H]2Oc3ccc(NC(=O)c4ccncc4)cc3C(=O)N([C@@H](C)CO)C[C@@H]2C)cc1	n	n	n	47.0	n
CCCCCCCN1C(N(C)C)=NC[C@@H]1Cc1ccccc1	n	n	n	n	n
CCS(=O)(=O)N1CC2(C1)[C@@H](c1ccccc1)[C@H](CO)N2Cc1ccc(F)cc1	15.7	35.5	x	n	n
CCCC#Cc1ccc2c(c1)O[C@H](CN(C)C(=O)c1ccccc1F)[C@H](C)CN([C@H](C)CO)S2(=O)=O	18	n	n	n	n
COCC(=O)N1[C@H](CO)[C@H](c2ccccc2-c2cccc(F)c2)[C@@H]1C#N	n	33	x	n	n
O=C(Nc1ccc(F)cc1)N1CCCCN2[C@H](CO)[C@H](c3ccc(-c4ccccc4F)cc3)[C@@H]2C1	n	n	n	x	n
Cc1noc(C)c1NC(=O)N(C)C[C@H]1Oc2c(NC(=O)C3CC3)cccc2C(=O)N([C@@H](C)CO)C[C@@H]1C	n	n	n	n	n
O=c1cc(-c2ccccc2Cl)oc2ccc([N+](=O)[O-])c(O)c12	x	n	n	n	n
C[C@@H]1CN([C@@H](C)CO)C(=O)c2cccc(NS(=O)(=O)c3ccc(F)cc3)c2O[C@H]1CN(C)Cc1ccc(C(=O)O)cc1	n	n	n	66	n
CCN(CC)CCCC(C)Nc1nccc2c(Cl)cccc12 (stereo not drawn)	n	48.7	n	n	n
C[C@@H]1CN([C@@H](C)CO)C(=O)c2cc(NS(=O)(=O)c3cccs3)ccc2O[C@@H]1CN(C)S(C)(=O)=O	n	n	n	154	n
N=c1c(C(=O)NC2CCCC2)cc2c(=O)n3ccccc3nc2n1CC1CCCO1 (stereo not drawn)	x	n	n	n	n
O=C(CSc1ccc(Cl)cc1)N1N=CCC1c1ccccc1 (stereo not drawn)	n	n	x	n	n
CCCNC(=O)N1C[C@H]2[C@@H](c3ccccc31)[C@H](CO)N2C(=O)c1ccncc1	n	n	n	n	n
C[C@H](CO)N1C[C@H](C)[C@H](CN(C)Cc2ccccc2)Oc2c(NS(=O)(=O)c3ccc(F)cc3)cccc2C1=O	n	104	n	n	n
Cc1ccc(NC(NC(=O)c2cccnc2)C(Cl)(Cl)Cl)cc1 (stereo not drawn)	n	n	n	n	n
COc1cc(Cl)c(CN2CCCC(CO)(Cc3ccccc3F)C2)cc1OC (stereo not drawn)	100.6	n	n	x	n
C[C@@H]1CN([C@H](C)CO)C(=O)c2cc(NC(=O)C3CCCCC3)ccc2O[C@@H](C)CCCCO[C@H]1CN(C)C(=O)Nc1ccc(C(F)(F)F)cc1	n	n	n	n	n
N=c1c(C(=O)NC2CCCCC2)cc2c(=O)n3ccccc3nc2n1CC1CCCO1 (stereo not drawn)	n	n	n	x	102.7
SMILES	SIRT5 inh	DENV2 CPE	PglD inh	E-selectin induc	ERAP1 inh
CO[C@@H]1CC[C@@H]2CCN(C)C(=O)C[C@H](c3ccccc3)CN(C)C(=O)c3cccc(C#N)c3OC[C@@H]1O2	25	n	n	n	n
CN(C)c1ccc(C(=O)c2ccccc2C(=O)O)cc1[N+](=O)[O-]	28	n	x	x	n
COc1ccc(-c2nc3ccccc3o2)cc1NC(=O)c1ccc(Br)o1	x	x	n	x	x
COc1ccc(S(=O)(=O)Nc2ccc3c(c2)C(=O)N([C@@H](C)CO)C[C@@H](C)[C@@H](CN(C)C(=O)Nc2ccc(F)cc2)OCCCC[C@H](C)O3)cc1	n	n	n	n	n
N#Cc1cccc(-c2ccc(C3[C@@H]4CN(C(=O)c5cccnc5)C[C@H]3N4)cc2)c1 (stereo partly drawn)	x	83.6!	x	u	x
O=C(C[C@@H]1CC[C@@H](NC(=O)c2ccc(F)cc2)[C@@H](CO)O1)NCCc1ccncc1	n	23	n	n	n
C[C@H](CO)N1C[C@H](C)[C@H](CN(C)Cc2ccc(C(=O)Nc3ccccc3N)cc2)Oc2ccc(NS(=O)(=O)c3cn(C)cn3)cc2CC1=O	n	n	x	n	n
CC(=O)NCCOc1cccc2ccccc12	x	x	n	x	x
Cc1c(CCOC(=O)c2ccc(N3CCOCC3)c([N+](=O)[O-])c2)sc[n+]1CC#N	n	x	n	n	x
COC(=O)C[C@@H]1CC[C@H]2[C@H](COc3ccc(NC(=O)Nc4cccc(F)c4)cc3C(=O)N2C)O1	n	n	n	n	n
CC(C)(C)n1nnnc1C(c1ccccc1)N1CCN(C(=O)C2CCCO2)CC1 (stereo not drawn)	n	n	x	n	n
O=C(C[C@@H]1CC[C@H]2[C@@H](COC[C@H](O)CN2C(=O)c2ccc3c(c2)OCO3)O1)NCCN1CCCCC1	n	n	n	n	n
Cc1ccc(S(=O)(=O)N(C)C[C@@H]2Oc3ccc(NC(=O)c4ccncc4)cc3CC(=O)N([C@@H](C)CO)C[C@@H]2C)cc1	n	56.8	n	n	n
COc1ccccc1CNC(=O)C[C@@H]1C[C@H]2c3cc(NS(=O)(=O)c4ccc(F)cc4)ccc3O[C@H]2[C@H](CO)O1	n	n	n	n	n
N#C[C@H]1[C@@H](c2ccc(C#CC3CCCCC3)cc2)[C@@H](CO)N1C(=O)Cc1ccccn1	n	n	n	x	n
COCC(=O)Nc1ccc2c(c1)OC[C@@H](C)N(C(=O)COC)C[C@@H](C)[C@H](OC)CN(C)C2=O	x	53	n	n	n
O=C(Nc1ccccc1)N1C[C@@H]2[C@H](c3ccccc31)[C@H](CO)N2C(=O)c1cccnc1	x	x	n	n	x
O=C(Nc1ccccc1)N1CCCCN2[C@@H](CO)[C@@H](c3ccc(Br)cc3)[C@@H]2C1	n	32.8	n	n	n
CC(C)CC#Cc1ccc2c(c1)O[C@@H](CN(C)C(=O)c1cccc(F)c1)[C@H](C)CN([C@H](C)CO)S2(=O)=O	16.0	n	n	n	n
COc1ccc(S(=O)(=O)Nc2ccc3c(c2)C(=O)N([C@@H](C)CO)C[C@H](C)[C@@H](CN(C)C(=O)Nc2ccc(C(F)(F)F)cc2)OCCCC[C@@H](C)O3)cc1	n	n	n	n	n
CCn1c(C)[n+](CC)c2ccc(C(=O)N(C)c3ccccc3)cc21	n	n	x	x	71
N#Cc1ccccc1NC(=O)C1SC(=Nc2ccccc2)C(C(=O)Nc2ccc(Cl)cc2)=C1N (stereo not drawn)	n	n	n	x	n
CNC[C@@H]1Oc2ccc(NS(=O)(=O)c3ccc(C)cc3)cc2CC(=O)N([C@H](C)CO)C[C@H]1C	n	42	n	n	n
COc1ccc(-c2cc3nc(-c4ccccc4)cc(N4CCN(C(=O)c5ccccc5)CC4)n3n2)cc1	n	n	x	n	n
CNC(=S)N1CCC(C(=O)c2ccc(Cl)cc2)CC1	n	22	n	n	n
SMILES	SIRT5 inh	DENV2 CPE	PglD inh	E-selectin induc	ERAP1 inh
C[C@@H]1CN([C@@H](C)CO)C(=O)c2cc(N(C)C)ccc2O[C@@H]1CN(C)C(=O)Nc1cccc2ccccc12	n	n	n	39	n
C[C@@H]1CN([C@H](C)CO)C(=O)c2cc(NC(=O)NC3CCCCC3)ccc2O[C@H]1CN(C)S(=O)(=O)c1ccc(Cl)cc1	n	n	n	141	n
COc1ccc(OC)c(NC(=O)CCNS(=O)(=O)c2cc(Br)cnc2N)c1	n	n	n	x	n
O=C(O)CCC(=O)NCC(=O)c1ccc(F)cc1	x	n	n	70	x
C[C@@H]1CN([C@@H](C)CO)C(=O)c2ccccc2-c2ccccc2CO[C@H]1CN(C)C(=O)Nc1ccc(-c2ccccc2)cc1	n	n	x	n	n
N#Cc1ccc(C(=O)NC(=S)N2CCN(C=O)CC2)cc1	20	n	n	n	n
